The target of data set [1] is T1, hM1 (Homo sapiens, UniProt P11229).
T1 sequence (P11229 1-460): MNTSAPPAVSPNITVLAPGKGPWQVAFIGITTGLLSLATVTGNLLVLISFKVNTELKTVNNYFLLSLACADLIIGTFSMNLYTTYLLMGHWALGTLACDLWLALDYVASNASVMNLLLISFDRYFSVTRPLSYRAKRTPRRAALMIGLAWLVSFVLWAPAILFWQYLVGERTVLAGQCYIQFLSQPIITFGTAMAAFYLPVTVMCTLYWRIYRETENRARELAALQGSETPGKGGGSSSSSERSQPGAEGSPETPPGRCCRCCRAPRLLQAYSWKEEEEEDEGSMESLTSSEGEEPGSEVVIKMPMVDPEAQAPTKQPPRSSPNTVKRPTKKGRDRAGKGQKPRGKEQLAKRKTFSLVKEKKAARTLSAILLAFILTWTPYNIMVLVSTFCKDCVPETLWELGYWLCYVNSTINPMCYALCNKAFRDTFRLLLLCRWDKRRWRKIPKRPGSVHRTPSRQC
Kind of data set: Calcium mobilization PAM assay in hM1-CHO cells with EC20 acetylcholine. It is filed as cell-based. As to conditions: PAM mode. (Calcium assays in cells follow changes in intracellular calcium, usually with a dye or a luminescent sensor.)

For data set [2], the target named is T2, hM4 (Homo sapiens, UniProt P08173).
T2 sequence (P08173 1-479): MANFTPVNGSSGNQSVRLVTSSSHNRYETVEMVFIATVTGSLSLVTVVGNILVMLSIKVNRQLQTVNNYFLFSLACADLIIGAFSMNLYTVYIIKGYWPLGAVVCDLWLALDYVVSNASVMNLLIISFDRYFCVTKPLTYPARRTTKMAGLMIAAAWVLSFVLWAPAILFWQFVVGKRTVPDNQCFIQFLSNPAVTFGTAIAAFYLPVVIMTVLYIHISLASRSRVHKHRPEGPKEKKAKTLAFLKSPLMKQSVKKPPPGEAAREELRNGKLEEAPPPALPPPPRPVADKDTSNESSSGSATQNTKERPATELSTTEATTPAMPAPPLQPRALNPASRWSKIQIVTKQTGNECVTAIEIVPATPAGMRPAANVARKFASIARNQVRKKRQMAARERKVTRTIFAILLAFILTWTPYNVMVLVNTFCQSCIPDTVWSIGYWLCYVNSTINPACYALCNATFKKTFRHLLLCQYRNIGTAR
Kind of data set: Calcium mobilization PAM selectivity assay, hM4. It is filed as cell-based.

The target in data set [3] is T1, hM1. Kind of data set: Calcium mobilization agonist mode in hM1-CHO cells, no exogenous ACh. It is filed as cell-based. As to conditions: no exogenous acetylcholine. Put shortly:
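Calcium mobilization in CHO cells expressing human M1, run without added acetylcholine to measure direct agonist activity and derive agonist EC50. Values are means of one to three independent experiments, each run in triplicate.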

The nature of data set [4]: Predicted hepatic clearance, human. It is filed as in vitro ADME.
A short description of data set [5]: Predicted hepatic clearance, rat. The class given is in vitro ADME.

The term EC50 denotes the midpoint of the concentration-response curve.

Molecules are shown by their SMILES.

`Cn1cc2c(-c3cc(F)c(CN4Cc5nc[nH]c5C4=O)c(F)c3)cccc2n1` [Compound 8a]: in data set [1], the “hM1 activity (in words)” value is “inactive”.
Take `Cn1cc2cc(-c3ccc(CN4Cc5ncsc5C4=O)c(F)c3)ccc2n1` [Compound 8b]: the EC50 in data set [2] was above 10 µM. Further, the hM1 agonist activity result in data set [3] is “devoid of any hM1 agonist activity”. The hClhep in data set [4] was 10.4 mL/min/kg. Also, the rClhep in data set [5] was 43 mL/min/kg.
Take `Cn1cc2c(-c3cc(F)c(CN4Cc5ncoc5C4=O)c(F)c3)cccc2n1` [Compound 12a]: the “hM1 activity (in words)” value in data set [1] is “inactive”.
The same measure, in the same setting: the entry for `Cn1cc2c(-c3cc(F)c(CN4Cc5ocnc5C4=O)c(F)c3)cccc2n1` [Compound 12b] is “inactive”.
Consider `Cn1cc2c(-c3cc(F)c(CN4Cc5cnn(CC6CCCO6)c5C4=O)c(F)c3)cccc2n1` (stereo not drawn) [Compound 20a], for which the EC50 in data set [2] was above 10 µM. The hM1 agonist activity result in data set [3] is recorded as “devoid of any hM1 agonist activity”. For the same compound, in data set [4], the hClhep is 18.6 mL/min/kg. Also, in data set [5], the rClhep is 58.7 mL/min/kg.
Take `Cc1[nH]cc2c1C(=O)N(Cc1c(F)cc(-c3cccc4nn(C)cc34)cc1F)C2` [Compound 25a]: in data set [1], the “hM1 activity (in words)” value was “inactive”.
